Here are results for eleven compounds from ChEMBL document CHEMBL2176986, “Selective and potent urea inhibitors of cryptosporidium parvum inosine 5'-monophosphate dehydrogenase” (J Med Chem, 2012).

pEC50, pIC50: −log10 of the molar value.

In series [1] the test system is Toxoplasma gondii. As to the kind of experiment: Selectivity ratio of EC50 of wild type Toxoplasma gondii to EC50 of Toxoplasma gondii expressing Cryptosporidium parvum IMPDH. An outline of the steps: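 Selectivity is the EC50 against wild-type RH T. gondii divided by the EC50 against the CpIMPDH-dependent strain. Both were measured by daily YFP fluorescence of parasites on hTERT human foreskin fibroblasts over 6-7 days, with inhibition taken in exponential growth.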

Series [2] deals with T1, Inosine-5'-monophosphate dehydrogenase (Cryptosporidium parvum, UniProt Q8T6T2).
T1 sequence (Q8T6T2 whole entry): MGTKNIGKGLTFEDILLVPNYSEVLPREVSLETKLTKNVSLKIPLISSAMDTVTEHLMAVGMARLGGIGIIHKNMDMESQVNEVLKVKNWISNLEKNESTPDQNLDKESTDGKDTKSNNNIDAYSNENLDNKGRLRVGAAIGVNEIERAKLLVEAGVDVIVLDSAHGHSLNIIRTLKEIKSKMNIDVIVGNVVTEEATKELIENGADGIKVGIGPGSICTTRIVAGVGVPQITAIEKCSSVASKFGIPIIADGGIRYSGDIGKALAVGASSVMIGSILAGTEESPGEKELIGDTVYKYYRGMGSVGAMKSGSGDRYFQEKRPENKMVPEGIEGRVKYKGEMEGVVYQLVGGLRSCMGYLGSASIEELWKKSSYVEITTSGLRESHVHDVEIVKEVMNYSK
The experiment in a line: Inhibition of Cryptosporidium parvum recombinant IMPDH expressed in Escherichia coli assessed as production of NADH in presence of 0.05% fatty acid free BSA incubated for 5 mins by fluorescence based assay. The method in brief:
(§1)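 Recombinant CpIMPDH purified from E. coli, 10 nM, preincubated with inhibitor 5 min at room temperature before substrates added. NADH formation followed by fluorescence. Line 3 also includes 0.05% fatty-acid-free BSA.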

The subject of series [3] is Plasma. As to the kind of experiment: Half life in mouse plasma. The series is classed as ADME, cell-free.
Series [4] has as its system Toxoplasma gondii. As to the kind of experiment: Antiparasitic activity against Toxoplasma gondii expressing Cryptosporidium parvum IMPDH and co-expressing yellow fluorescent protein infected to human TERT immobilized human foreskin fibroblasts assessed as parasite growth inhibition for 6 to 7 days by fluorescence based assay. Type of series: functional, organism-based. The method in brief: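 Parasite lines carrying yellow fluorescent protein were grown on hTERT-immortalized human foreskin fibroblasts. One line depends on C. parvum IMPDH (Toxo/CpIMPDH). The other is wild-type strain RH, which has its own eukaryotic IMPDH. Fluorescence (Ex 485, Em 530) was read daily for 6-7 days. Growth inhibition was taken on a day within exponential growth.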

In series [5] the test system is Toxoplasma gondii. The experiment in a line: Toxicity against wild type Toxoplasma gondii expressing yellow fluorescent protein infected in human TERT immobilized human foreskin fibroblasts assessed as parasite growth inhibition for 6 to 7 days by fluorescence based assay. Type of series: organism-based. The method in brief:
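Parasite lines carrying yellow fluorescent protein were grown on hTERT-immortalized human foreskin fibroblasts. One line depends on C. parvum IMPDH (Toxo/CpIMPDH). The other is wild-type strain RH, which has its own eukaryotic IMPDH. Growth inhibition was taken on a day within exponential growth.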

Series [6] concerns Liver. The experiment in a line: Half life in mouse liver microsomes. The series is classed as ADME, Microsome. For orientation: Liver microsomes are vesicles of endoplasmic reticulum, rich in cytochrome P450 enzymes.
Series [7] addresses T1, Inosine-5'-monophosphate dehydrogenase. As to the kind of experiment: Inhibition of Cryptosporidium parvum recombinant IMPDH expressed in Escherichia coli assessed as production of NADH incubated for 5 mins by fluorescence based assay. An outline of the steps: as §1
In series [8] the target is Inosine-5'-monophosphate dehydrogenase 2 (Homo sapiens, UniProt P12268). As to the kind of experiment: Inhibition of human IMPDH 2.

In general, pIC50 refers to the negative decadic logarithm of the IC50, by convention in mol/L. By pEC50 is commonly meant the negative decadic logarithm of the EC50, by convention in mol/L. For the compound `C/C(=N\O)c1cccc(C(C)(C)NC(=O)Nc2ccc(Cl)c(C(N)=O)c2)c1`, in series [1], the “Ratio EC50” value is over 12. Also, the negative-log IC50 (pIC50) in series [2] is 8.22. The t1/2 is over 2 h in series [3] and 3.17 h in series [6]. Also, the pEC50 was 5.72 in series [4] and under 4.60 in series [5].

`C/C(=N\O)c1cccc(C(C)(C)NC(=O)Nc2ccc(Cl)c(C(F)(F)F)c2)c1`: the pIC50 in series [2] is 8.40; in series [7] it was 9.00. The negative logarithm of the EC50 (pEC50) in series [4] is 8.00. Also, in series [6], the t1/2 worked out at 1.47 h.

Turning to `CC(=O)c1cccc(C(C)(C)NC(=O)Nc2ccc(Cl)c(C(N)=O)c2)c1`, in series [1], the “Ratio EC50” value is over 66. Besides, the negative-log IC50 (pIC50) in series [2] is 7.28; in series [7] it was 7.27. The t1/2 in series [3] was over 2 h; in series [6], over 11.7 h. For the same compound, the figures for the negative logarithm of the EC50 (pEC50) in series [4] and in series [5] were 6.42 and under 4.60, respectively.

As to `CO/N=C(\C)c1cccc(C(C)(C)NC(=O)Nc2ccc(Cl)c(C(F)(F)F)c2)c1`, in series [1], the “Ratio EC50” value came out at 86. For the same compound, the negative-log IC50 (pIC50) was 7.74 in series [2] and 8.30 in series [7]. For the same compound, the pEC50 in series [4] is 7.80; in series [5] it was 5.85. This compound yielded a t1/2 in series [6] of 0.55 h.

As to `C/C(=N\O)c1cccc(C(C)(C)NC(=O)Nc2ccc(Cl)c([N+](=O)[O-])c2)c1`, the negative logarithm of the IC50 (pIC50) was 8.70 in series [2] and 9.18 in series [7]. Further, the pEC50 in series [4] is 8.22. The compound also registered a t1/2 in series [6] of 0.183 h.

With `C=C(C)c1cccc(C(C)(C)NC(=O)Nc2ccc(Cl)c(C(N)=O)c2)c1`, in series [1], the “Ratio EC50” value is listed as 65. Also, the negative-log IC50 (pIC50) in series [2] was 8.52; in series [7] it was 8.64; in series [8], at most 5.30. For the same compound, the results for the t1/2 in series [3] and in series [6] were over 2 h and 0.417 h, respectively. Further, the values for the pEC50 in series [4] and in series [5] were 6.64 and 4.82, respectively.

As for `C/C(=N\O)c1cccc(C(C)(C)NC(=O)Nc2ccc3cccnc3c2)c1`, the “Ratio EC50” value in series [1] is listed as 230. In addition, the pIC50 in series [2] was 8.92; in series [7], 9.05. Besides, the t1/2 in series [3] was over 2 h; in series [6], 0.75 h. In addition, the pEC50 was 7.24 in series [4] and 4.85 in series [5].

Turning to `C/C(=N\OCCN)c1cccc(C(C)(C)NC(=O)Nc2ccc(Cl)c([N+](=O)[O-])c2)c1`, in series [1], the “Ratio EC50” value stood at 20. The pIC50 was 7.62 in series [2] and 7.70 in series [7]. The pEC50 in series [4] was 6.29; in series [5], 5.00. The compound also had a t1/2 in series [6] of 2.02 h.

For `C=C(C)c1cccc(C(C)(C)NC(=O)Nc2cnc3ccccc3c2)c1`, the “Ratio EC50” value in series [1] was found to be 2.3. The results for the pIC50 in series [2], in series [7] and in series [8] were 6.51, 7.15 and at most 5.30, respectively. The results for the pEC50 in series [4] and in series [5] were 5.96 and 5.70, respectively.

Take `C=C(C)c1cccc(C(C)(C)NC(=O)Nc2ccccc2)c1`: the “Ratio EC50” value in series [1] was found to be 8. In addition, the negative logarithm of the IC50 (pIC50) is 6.39 in series [2], 6.60 in series [7] and at most 5.30 in series [8]. The figures for the negative-log EC50 (pEC50) in series [4] and in series [5] were 6.11 and 5.22, respectively.

For the compound `C=C(C)c1cccc(C(C)(C)NC(=O)Nc2ccc3cccnc3c2)c1`, the “Ratio EC50” value in series [1] was over 15. Further, the values for the negative-log IC50 (pIC50) in series [2], in series [7] and in series [8] were 8.22, 9.10 and at most 5.30, respectively. Further, the t1/2 was over 2 h in series [3] and 0.0983 h in series [6]. The figures for the negative logarithm of the EC50 (pEC50) in series [4] and in series [5] were over 6.70 and 5.52, respectively.
